Apaf1 inhib – inhibitors of human Apaf-1 apoptosome | O14727 | reconstituted apoptosome caspase-3 activity, DEVD-Rh110 fluorescence | inhibition, % at 20 µM | 0.71% of 330,000 active; active = inhibition of at least 40% at 20 µM;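 also: plate controls were DMSO wells for no effect and DEVD-CHO caspase inhibitor wells for full effect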
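Material: biochemical Apaf-1 apoptosome reconstitution. Medium: Hepes buffer, pH 7.5. Also added: cytochrome c activation, bis-DEVD rhodamine 110 substrate. Timing: 30 min compound preincubation, 50 min activation, room temperature. Measured by: rhodamine 110 fluorescence at Ex 480/Em 540 nm.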
TDP2 inh – blocks human TDP2 phosphodiesterase activity. recombinant TDP2, T5PNP hydrolysis, p-nitrophenol absorbance 415 nm. inhibition, % at 12.8 µM. 0.34% of 370,000 active. AID 720702;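 active = inhibition above the mean of all tested compounds plus 3 SD, set per campaign, cut at about 25% in these data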;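 also: 0% = DMSO with enzyme and 100% = buffer with substrate but no TDP2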
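Test system: human TDP2 enzyme; Input: 120 nM TDP2 per well; Buffer or medium: Mg2+-containing Tris-HCl buffer, pH 7.5; Reagent: 5 mM T5PNP; Dosing: 12.8 µM single point, 1% DMSO; Incubation: reaction 2 h, 37 °C; Detection: p-Nitrophenol epi absorbance; Read-out: % inhibition relative to enzyme-containing and enzyme-free wells; Replicates: single well per compound.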
GSTO1 inh – GSTO1 inhibition, counter-screen for RBBP9 inhibitors | P78417 | 1.1% of 300,000 active | AID 1974 | inhibition, % at 5.96 µM | recombinant GSTO1, activity-based probe fluorescence polarization;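 active = inhibition above the campaign mean inhibition plus 3 SD, cut at about 35% in these data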;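 also: 0% = GSTO1-1 with DMSO and 100% = wells lacking GSTO1-1 enzyme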
Target sequence (P78417 whole entry, looked up): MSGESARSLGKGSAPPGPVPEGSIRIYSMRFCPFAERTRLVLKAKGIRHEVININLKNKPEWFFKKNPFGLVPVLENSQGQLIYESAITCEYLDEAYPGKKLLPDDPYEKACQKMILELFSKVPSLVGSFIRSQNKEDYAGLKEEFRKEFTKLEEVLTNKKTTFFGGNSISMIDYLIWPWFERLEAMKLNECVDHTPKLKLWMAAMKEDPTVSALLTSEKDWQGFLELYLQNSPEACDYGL
PP1 counter – counter-screen for PP5 inhibitors: inhibitors of human PP1-alpha; purified PP1alpha, OMFP fluorescence; inhibition, % at 6.7 µM; 0.9% of 320,000 active; AID 2235;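 active = inhibition above the mean inhibition of all tested compounds plus 3 SD, computed separately for each screening campaign, cut at about 15% in these data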
PP5 inh – PP5 (human) phosphatase inhibition. P53041. 0.18% of 320,000 active. purified PP5c, OMFP substrate fluorescence. inhibition, % at 6.7 µM;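 active = inhibition above the campaign's mean inhibition across all tested compounds plus 3 SD, cut at about 9.5% in these data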;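 also: 0% = DMSO only and 100% = 100 µM cantharidin control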
PP1 inh confirm – confirmation of human PP1 phosphatase inhibitors. shares compounds with PP1 counter. purified PP1alpha, OMFP substrate fluorescence. inhibition, % at 6.7 µM. 52% of 1,900 active. AID 2358;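 active = mean PP1 inhibition above a set limit taken from the earlier primary screen, cut at about 15% in these data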
PP5 inh counter – counter-screen for PP1 inhibitors: human PP5 phosphatase inhibition; purified PP5c, OMFP fluorescence; shares compounds with PP1 counter; AID 2360; 4% of 1,900 active; inhibition, % at 6.7 µM;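 active = mean PP5 inhibition over triplicate wells above about 9.5% taken from the earlier PP1 screen, limit read from the data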
* hit, by the source's call. A selection: hits, their analogues and other compounds. The true share with any hit is near 2.1%.

For COc1cccc(-c2cc(N)nn2C(=O)Nc2ccc(Cl)cc2)c1 the results were Apaf1 inhib 14, TDP2 inh 2, GSTO1 inh -2, PP1 counter 23*, PP5 inh 3, PP1 inh confirm 17* and PP5 inh counter 7.
Screening CCN1CCN(C(c2ccc(C(F)(F)F)cc2)c2ccc3cccnc3c2O)CC1 (centres undefined) returned Apaf1 inhib 12, TDP2 inh -13, GSTO1 inh -20, PP1 counter 18*, PP5 inh 3, PP1 inh confirm -6 and PP5 inh counter -1.
N#CCC(=O)N/N=C/c1cc(Br)ccc1OCc1cccc2ccccc12 was read as Apaf1 inhib 22, TDP2 inh -2, GSTO1 inh -10, PP1 counter 21*, PP5 inh 3, PP1 inh confirm -1 and PP5 inh counter 1.
`CC(=O)Oc1ccc(-c2ccc(C(=O)NCCc3ccc(S(N)(=O)=O)cc3)cc2)cc1` gave Apaf1 inhib -1, TDP2 inh 4, GSTO1 inh -3, PP1 counter 24*, PP5 inh -2, PP1 inh confirm 18* and PP5 inh counter -2.
O=C(CN1CCN(Cc2ccccc2)CC1)Nc1nnc(C(F)(F)F)s1 was read as Apaf1 inhib 11, TDP2 inh 10, GSTO1 inh 7, PP1 counter 0 and PP5 inh 1.
For CCn1c(COc2ccccc2)nnc1SCC(=O)Nc1ccc(S(=O)(=O)Nc2cc(C)nc(C)n2)cc1 the results were TDP2 inh 1.
`Cc1ccc(C(=O)Oc2ccc(C(=O)COC(=O)C3CC(=O)N(Cc4ccco4)C3)cc2)cc1` (centres undefined) gave Apaf1 inhib 25, GSTO1 inh -2, PP1 counter 20*, PP5 inh -5, PP1 inh confirm 15 and PP5 inh counter -3.
O=S(=O)(CS(=O)(=O)c1ccc(Br)cc1)c1ccc(Br)cc1 was read as TDP2 inh 1.
COC(=O)[C@]12CCCCC=C1N(Cc1ccccc1)C(=O)[C@H](CC(=O)NCCC(C)C)C2 was read as TDP2 inh 1.
`O=C(CN1CCCC(O)C1)N1c2ccccc2Sc2ccc(C(F)(F)F)cc21` (centres undefined) gave Apaf1 inhib -5, TDP2 inh -15, GSTO1 inh 1, PP1 counter 0 and PP5 inh 1.
`O=C1C(Cc2ccccc2)Nc2ncnc(N3CCc4ccccc4C3)c2N1Cc1ccc(Cl)cc1` (centres undefined) gave Apaf1 inhib 33, GSTO1 inh -1, PP1 counter 24*, PP5 inh 4, PP1 inh confirm 20* and PP5 inh counter 6.
Screening CC(C)Cn1cnc2c(c(-c3ccccc3)c(-c3ccccc3)n2Cc2ccco2)c1=N returned Apaf1 inhib 13, TDP2 inh -7, GSTO1 inh 2, PP1 counter 6 and PP5 inh 3.
For NC1C2CN(c3nc4c(cc3F)c(=O)c(C(=O)O)cn4-c3ccc(F)cc3F)CC12 (centres undefined) the results were Apaf1 inhib -19, GSTO1 inh 6, PP1 counter 20*, PP5 inh 1, PP1 inh confirm 15 and PP5 inh counter -2.
CCn1cc(C(=O)O)c(=O)c2cc(F)c(N3CCN(S(=O)(=O)c4ccc(NC(C)=O)cc4)CC3)cc21 was read as Apaf1 inhib -6, TDP2 inh -1, GSTO1 inh 1, PP1 counter 42*, PP5 inh 5, PP1 inh confirm 32* and PP5 inh counter -5.
`COc1ccc(C(=O)c2sc3nc(-c4ccccc4)ccc3c2N)cc1OC` gave Apaf1 inhib 5, TDP2 inh -1, GSTO1 inh 34, PP1 counter 20*, PP5 inh 0, PP1 inh confirm 13 and PP5 inh counter -4.
COc1cccc(NC(=O)Nc2nnc(Cc3ccc(F)cc3)s2)c1 was read as Apaf1 inhib 1, TDP2 inh -8, GSTO1 inh 2, PP1 counter 2 and PP5 inh 2.

Compound activity: PubChem, several laboratories
